Reference: paper PMC9294072 (ACS chemical biology, 2022)
Where no end group is shown, it is not given here. [ ]: non-standard residue; d: D form. Arg(Me2a) = CN(C)C(=N)NCCC[C@H](N)C(=O)O; Arg(Me2s) = CN=C(NC)NCCC[C@H](N)C(=O)O; pS = N[C@@H](COP(=O)(O)O)C(=O)O

Biological target: T1, hNatD (Homo sapiens, UniProt Q86UY6)
Test: Continuous fluorescence-based acetylation assay
Type: biochemical
Settings: G4V relative to G4D
Outline: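 hNatD activity monitored continuously by fluorescence at 25 °C. All components except peptide were preincubated for 10 min, then the reaction was started with varying peptide concentrations. For AcCoA characterization, the peptide substrate was fixed at 50 μM. Readings were taken at 400–415 nm and 460–485 nm. Signal was converted to CoA via a standard curve, and initial velocities were fit to Michaelis-Menten or substrate-inhibition models. Run at least in duplicate.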

| Substance | fold higher kcat/Km for G4V than G4D [fold] |
| --- | --- |
| G4V: oncohistone H4/H2A pentapeptide with G4V mutation (SGRVK-NH2) | 7 |

Same assay, conditions: H2A peptide vs H4 peptide of the same length

| Substance | fold reduction in kcat/Km compared to corresponding H4 peptides |
| --- | --- |
| H2A-12: C-terminal truncated H2A synthetic peptide, 12 residues (SGRGKQGGKARA-NH2; UniProt P0C0S8 2-13, looked up, fragment) | about 4 fold |

Same assay, conditions: SMARCD2-derived pentapeptide vs H4-5 (also H2A-5)

| Substance | fold difference in kcat and kcat/Km compared to H4-5 |
| --- | --- |
| SGRGA | less than 2 fold |

Same assay, conditions: fluorescence assay; compared to H4-5

| kinetic parameters relative to unmodified H4-5 (in words) | Substance |
| --- | --- |
| comparable kinetic parameters | H4K5ac: H4 pentapeptide with Lys5 acetylation (SGRGK(Ac)-NH2) |

Same assay, conditions: normalized to wild-type H4-5; fluorescence assay

| Substance | fold decrease in kcat compared to H4-5 | fold reduction in kcat/Km compared to H4-5 |
| --- | --- | --- |
| G2E: oncohistone H4/H2A pentapeptide with G2E mutation (SERGK-NH2) | 3 fold | – |
| G4D: oncohistone H4/H2A pentapeptide with G4D mutation (SGRDK-NH2) | less than 2 fold | – |
| G4S: oncohistone H4/H2A pentapeptide with G4S mutation (SGRSK-NH2) | 7 fold | 17 fold |
| G4V: oncohistone H4/H2A pentapeptide with G4V mutation (SGRVK-NH2) | less than 2 fold | – |
| H4R3me1: H4 pentapeptide with Arg3 monomethylation (SG[Rme1]GK-NH2; UniProt P62805 2-6, looked up, fragment) | – | 3.6 fold |
| H4R3me2a: H4 pentapeptide with Arg3 asymmetric dimethylation (SG[Arg(Me2a)]GK-NH2; UniProt P62805 2-6, looked up, fragment) | – | 8 fold |
| H4R3me2s: H4 pentapeptide with Arg3 symmetric dimethylation (SG[Arg(Me2s)]GK-NH2) | – | 17 fold |
| H4pS1: H4 pentapeptide with Ser1 phosphorylation ([pS]GRGK-NH2) | 2.3 fold | over 100 fold |
| R3H: oncohistone H4/H2A pentapeptide with R3H mutation (SGHGK-NH2) | 1.5 fold | 6.5 fold |
| R3Q: oncohistone H4/H2A pentapeptide with R3Q mutation (SGQGK-NH2) | 3 fold | 200 fold |
| S1L: oncohistone H4/H2A pentapeptide with S1L mutation (LGRGK-NH2) | 5 fold | – |

Biological target: T1, hNatD
Test: MALDI-MS acetylation assay
Type: biochemical
Settings: relative to wild-type H4-5
Outline: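 Human NatD 50 nM with 50 µM AcCoA in 25 mM HEPES, 150 mM NaCl, pH 7.5, 25 °C. Reaction started by adding peptide in 2-fold dilutions. Cysteine peptides were pre-reduced with DTT and diluted in buffer containing 10 mM DTT. Timed aliquots were quenched 1:1 in 0.1% TFA and spotted with CHCA for MALDI-MS of acetylated product. Initial slopes were fitted to Michaelis-Menten or substrate-inhibition models, in duplicate.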

| Substance | fold reduction in kcat/Km compared to H4-5 |
| --- | --- |
| CGRGK [S1C] | ~ 100 fold |
| S1F: oncohistone H4/H2A pentapeptide with S1F mutation (FGRGK-NH2) | over 1,000 fold |
| SGCGK [R3C] | 17 fold |
